The values that follow come from ChEMBL document CHEMBL2407050, “Wilsonols A-L, megastigmane sesquiterpenoids from the leaves of Cinnamomum wilsonii” (J Nat Prod, 2013).

Molecules are shown by their SMILES. Activity calls are given as the source filed them. Unless noted, the calls are words filed in the database; no cut-off is given here.

The subject of data set [1] is SMMC-7721. The data set is described as follows: Cytotoxicity against human SMMC7721 cells after 48 hrs by MTS assay. Format: functional, cell-based. Conditions: SMMC-7721, 48 h. An outline of the steps:
(§1)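 Cells grown in DMEM or RPMI-1640 with 10% FBS at 37 °C under 5% CO₂. Adherent cells plated 12 h before dosing; suspension cells plated at dosing, initial density 1 × 10⁵ cells/mL. MTS (5 mg/mL stock) added for 4 h at 37 °C, then SDS lysis and OD at 595 nm. IC50 by Reed–Muench.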

Data set [2] deals with A549. The data set is described as follows: Cytotoxicity against human A549 cells after 48 hrs by MTS assay. Format: functional, cell-based. The note with it: A549, 48 h. In a few lines:
as §1
A general note: Tetrazolium assays rely on reduction of a dye to a coloured formazan, in cell work by metabolically active cells.

Data set [3] is described as follows: Cytotoxicity against mouse T lymphocytes after 48 hrs by CCK-8 assay. The note with it: t-cell. In a few lines: (§2)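 Splenocyte toxicity run without ConA or LPS at 5 × 10⁶ cells/200 μL/well. Cultured 48 h at 37 °C, 5% CO₂ with CCK-8 during the final 4 h; A450 read against a 600 nm reference. Viability (%) = compound OD450 / […] OD450 × 100.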
The subject of the next data set is SW480. The experiment in a line: Cytotoxicity against human SW480 cells after 48 hrs by MTS assay. The note with it: SW480, 48 h. In kind it is functional, cell-based. In a few lines:
as §1

The next data set concerns HL-60. The data set is described as follows: Cytotoxicity against human HL60 cells after 48 hrs by MTS assay. Format: functional, cell-based. Conditions: HL-60, 48 h. An outline of the steps: as §1
Data set [4] can be described thus: Cytotoxicity against mouse B lymphocytes after 48 hrs by CCK-8 assay. The note with it: b-cell. An outline of the steps: as §2
A further data set deals with B-cell. The data set is described as follows: Inhibition of LPS-induced mouse B lymphocytes proliferation after 48 hrs by CCK-8 assay. Format: functional. In a few lines:
(§3)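 Murine splenocytes, 2.5 × 10⁶ per well, co-treated with compounds at various concentrations plus ConA (5 μg/mL, T-cell stimulus) or LPS (B-cell stimulus). Cultured 48 h at 37 °C, 5% CO₂; CCK-8 added for the last 4 h, A450 read against a 600 nm reference. Triplicate means; change expressed relative to the stimulated positive control. >10% inhibition counted as active.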

The test system of data set [5] is MCF7. The data set is described as follows: Cytotoxicity against human MCF7 cells after 48 hrs by MTS assay. In kind it is functional, cell-based. Conditions: MCF7, 48 h. An outline of the steps:
as §1

The subject of the next data set is T-cell. The experiment in a line: Inhibition of ConA-induced mouse T lymphocytes proliferation after 48 hrs by CCK-8 assay. Format: functional. In a few lines:
as §3

The test system of data set [6] is SMMC-7721. The data set is described as follows: Selectivity index, ratio of IC50 for human BEAS2B cells to IC50 for human SMMC7721 cells. Format: functional. An outline of the steps: (§4)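 Ratio of the Beas-2B IC50 to the IC50 for each cancer line. Both IC50s come from the 48 h MTS viability assay with Reed–Muench calculation.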
Data set [7] relates to MCF7. The data set is described as follows: Selectivity index, ratio of IC50 for human BEAS2B cells to IC50 for human MCF7 cells. In kind it is functional. An outline of the steps: as §4
Data set [8] can be described thus: Selectivity index, ratio of IC50 for human BEAS2B cells to IC50 for human HL60 cells. Format: functional. An outline of the steps: as §4
Data set [9] in a line: Cytotoxicity against human BEAS2B cells after 48 hrs by MTS assay. Format: cell-based. The note with it: beas-2b. An outline of the steps:
as §1

The subject of data set [10] is A549. The data set is described as follows: Selectivity index, ratio of IC50 for human BEAS2B cells to IC50 for human A549 cells. Format: functional. In a few lines:
as §4

Data set [11] in a line: Selectivity index, ratio of IC50 for human BEAS2B cells to IC50 for human SW480 cells. In kind it is functional. An outline of the steps:
as §4

Broadly, the IC50 is the concentration needed to halve the response being measured. Read a high IC50 as weaker potency in that assay. With `C[C@H](O)CCC1=C(CO)C[C@@H](O)CC1(C)C`, the IC50 with SMMC-7721 [1], in the data set with A549 [2], with SW480, with HL-60 and in the data set with MCF7 [5] was over 10 µM throughout. The Activity entry in [3] and in data set [4] was “Non-toxic” throughout. Moreover, the inhibition result in the data set with B-cell and with T-cell was “Active” each time.
On to `C[C@@H]1C[C@H](O)CC(C)(C)[C@]1(O)CC[C@@H](C)O` [WILSONOL F], for which the half-maximal inhibitory concentration (IC50) in the data set on SMMC-7721 [1], in the data set with A549 [2], in the data set with SW480, in the data set on HL-60 and in the data set with MCF7 [5] was over 10 µM each time. Moreover, the Activity result in data set [3] and in [4] was “Non-toxic” throughout.
On to `C[C@@H](O)/C=C/[C@H]1C(CO)=CC(=O)CC1(C)C`, for which the concentration for half-maximal inhibition (IC50) in the data set on SMMC-7721 [1], in the data set on A549 [2], in the data set with SW480, in the data set with HL-60 and with MCF7 [5] was over 10 µM in each case.
On to `C[C@@H](O)/C=C/[C@@]1(O)[C@@H](C)C[C@H](O)CC1(C)C`, for which the IC50 with SMMC-7721 [1], in the data set with A549 [2], in the data set on SW480, with HL-60 and in the data set on MCF7 [5] was over 10 µM each time. The Activity result in [3] and in [4] was “Non-toxic” in each case. Moreover, the inhibition result in the data set on B-cell and in the data set with T-cell was “Active” throughout.
Turning to `C[C@H](O)/C=C/[C@@]1(O)[C@H](C)[C@H](O)[C@@H](O)CC1(C)C` [WILSONOL A], the IC50 in the data set with SMMC-7721 [1], in the data set on A549 [2], in the data set with SW480, in the data set on HL-60 and in the data set on MCF7 [5] was over 10 µM in each case. The Activity result in [3] and in data set [4] was “Non-toxic” throughout. Besides, the inhibition entry with T-cell was “Active”.
Consider `C[C@@H](O)/C=C/[C@H]1[C@H](CO)C[C@H](O)CC1(C)C`, for which the IC50 with SMMC-7721 [1], in the data set with A549 [2], with SW480, with HL-60 and in the data set with MCF7 [5] was over 10 µM in each case. Besides, the Activity entry in [3] and in data set [4] was “Non-toxic” in each case.
For the compound `CC(O)/C=C/[C@H]1[C@H](C)[C@H](O)[C@@H](O)CC1(C)C` (mixture of isomers) [WILSONOL E], the IC50 in the data set on SMMC-7721 [1], with A549 [2], in the data set on SW480, in the data set on HL-60 and with MCF7 [5] was over 10 µM each time.
In the case of `C[C@@H](O)/C=C/[C@@H]1C(C)(C)[C@H](O)C[C@@H](O)[C@]1(C)O`, the 50% inhibitory concentration (IC50) with SMMC-7721 [1], in the data set on A549 [2], in the data set on SW480, in the data set with HL-60 and with MCF7 [5] was over 10 µM throughout.
With `CC1=C(CC[C@H](C)O)C(C)(C)C[C@H](O[C@@H]2O[C@H](CO)[C@@H](O)[C@H](O)[C@H]2O)C1`, the “Ratio IC50” value (with SMMC-7721 [6]; in the data set with MCF7 [7]; in [8]; in the data set on A549 [10]; in [11]) was over 16 in each case. The IC50 in the data set with SMMC-7721 [1] was 3.1 µM; in the data set with A549 [2], 2.5 µM; in the data set with SW480, 12 µM; in the data set with HL-60, 5 µM; in the data set with MCF7 [5] it was 3.4 µM. The Activity entry in data set [9], in [3] and in [4] was “Non-toxic” in each case.
With `CC(=O)/C=C/[C@@]1(O)[C@H](C)[C@H](O)[C@@H](O)CC1(C)C` [WILSONOL C], the IC50 in the data set on SMMC-7721 [1], with A549 [2], in the data set with SW480, in the data set with HL-60 and in the data set with MCF7 [5] was over 10 µM in each case. For the same compound, the Activity entry in data set [3] and in data set [4] was “Non-toxic” throughout.
`CC(=O)/C=C/[C@@]1(O)[C@H](C)[C@H](O[C@@H]2O[C@H](CO)[C@@H](O)[C@H](O)[C@H]2O)[C@@H](O)CC1(C)C`: the IC50 in the data set with SMMC-7721 [1], in the data set on A549 [2], with SW480, with HL-60 and in the data set with MCF7 [5] was over 10 µM throughout. The Activity result in data set [3] and in [4] was “Non-toxic” throughout.
Take `CC1=C(CC[C@@H](C)O)C(C)(C)C[C@H](O)[C@@H]1O`: the IC50 with SMMC-7721 [1], in the data set on A549 [2], in the data set on SW480, in the data set on HL-60 and in the data set on MCF7 [5] was over 10 µM throughout. Further, the Activity entry in data set [3] and in data set [4] was “Non-toxic” each time. The inhibition entry in the data set on B-cell is “Active”.
On to `C[C@@H]1[C@H](O)[C@@H](O)CC(C)(C)[C@@]1(O)/C=C/[C@@H](C)O` [WILSONOL B], for which the IC50 with SMMC-7721 [1], in the data set on A549 [2], with SW480, in the data set with HL-60 and in the data set on MCF7 [5] was over 10 µM each time. For the same compound, the Activity result in [3] and in [4] was “Non-toxic” each time. Further, in the data set with T-cell, the inhibition entry is “Active”.
Take `COC(=O)/C=C(C)\C=C\[C@@]1(O)C(C)=CC(=O)CC1(C)C`: the half-maximal inhibitory concentration (IC50) with SMMC-7721 [1], in the data set on A549 [2], with SW480, in the data set with HL-60 and in the data set on MCF7 [5] was over 10 µM in each case. The Activity entry in data set [3] and in data set [4] was “Non-toxic” in each case. Also, the inhibition result in the data set with B-cell and in the data set on T-cell was “inactive” each time.
As for `C[C@@H](O)/C=C/[C@@]1(O)C(C)(C)C[C@H](O)[C@@H](O)[C@@]1(C)O` [WILSONOL H], the IC50 with SMMC-7721 [1], with A549 [2], with SW480, in the data set on HL-60 and in the data set on MCF7 [5] was over 10 µM each time.
As to `C[C@@H]1[C@H](O)[C@@H](O)CC(C)(C)[C@H]1/C=C/[C@H](C)O`, the half-inhibitory concentration (IC50) with SMMC-7721 [1], in the data set on A549 [2], with SW480, in the data set on HL-60 and with MCF7 [5] was over 10 µM each time. The Activity entry in data set [3] and in data set [4] was “Non-toxic” each time.
